How the values were obtained:
[1] = organism: Homo sapiens; assay: Selectivity ratio of Ki for human testis ACE delta36NJ mutant to Ki for human ACE Ndom389 mutant
Outline: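 Ki for each domain calculated from IC50 values obtained by Z-FHL hydrolysis assay (Ndom389 10 nM, tACE Δ36NJ 5 nM; 30 min room temperature preincubation, 15 min at 40 °C, OPA fluorescence ex 360/em 485 nm, triplicate). Ratio of C-domain Ki to N-domain Ki.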

[2] = Inhibition of human testis ACE delta36NJ mutant preincubated for 30 mins followed by Z-FHL substrate addition measured after 15 mins by fluorimetric method
Outline: (§1)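 Enzyme diluted from frozen stock to 10 nM (Ndom389, line 1) or 5 nM (tACE Δ36NJ, line 2) in 100 mM potassium phosphate pH 8.3, 300 mM NaCl, 10 μM ZnSO4, 1 mg/ml albumin. Compounds (10-fold series 100 μM–1 nM, then 9-point two-fold series) preincubated with enzyme 1:1, 30 min, room temperature. 1 mM Z-FHL added, 40 °C, 15 min. OPA/NaOH derivatisation, HCl quench. Fluorescence ex 360/em 485 nm, triplicate wells. IC50 from activity curves, converted to Ki.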

[3] = Inhibition of human ACE Ndom389 mutant preincubated for 30 mins followed by Z-FHL substrate addition measured after 15 mins by fluorimetric method; outline: as §1

Structure (SMILES) | Ratio Ki [1] | Ki [2] [nM] | Ki [3] [nM]
C[C@H](N[C@H](C(=O)O)[C@@H]1CCCN1C(=O)[C@@H](N)CCC(=O)O)C(=O)N1CCC[C@H]1C(=O)O | 1.81 | 17.4 | 9.63
C[C@H](N[C@H](C(=O)O)[C@@H]1CCCN1C(=O)CN)C(=O)N1CCC[C@H]1C(=O)O | 0.16 | 44.4 | 279
C[C@H](N[C@H](C(=O)O)[C@@H]1CCCN1C(=O)[C@@H](N)Cc1ccccc1)C(=O)N1CCC[C@H]1C(=O)O | 2.39 | 168 | 70.3
C[C@H](N[C@H](C(=O)O)[C@@H]1CCCN1C(=O)[C@@H](N)CC(=O)O)C(=O)N1CCC[C@H]1C(=O)O | 83.9 | 961 | 11.4
C[C@H](N[C@H](C(=O)O)[C@@H]1CCCN1C(=O)c1ccc(C(=O)O)cc1)C(=O)N1CCC[C@H]1C(=O)O | 0.14 | 2.29 | 16.9

These reach a lower Ki [2]. Values come first.

Ratio Ki [1] | Ki [2] [nM] | Ki [3] [nM] | Structure (SMILES)
0.07 | 0.22 | 3.37 | C[C@H](N[C@H](C(=O)O)[C@@H]1CCCN1C(=O)c1ccc(N)cc1)C(=O)N1CCC[C@H]1C(=O)O
0.07 | 0.31 | 4.45 | C[C@H](N[C@H](C(=O)O)[C@@H]1CCCN1C(=O)c1ccccc1)C(=O)N1CCC[C@H]1C(=O)O
